Laboratory results as given in ChEMBL document CHEMBL4190292, “Electrophilic Triterpenoid Enones: A Comparative Thiol-Trapping and Bioactivity Study” (J Nat Prod, 2017).

Columns and labels:
Format in all cases: cell-based
[1] = Inhibition of TNF-alpha stimulated NF-kappaB (unknown origin) expressed in mouse NIH/3T3 cells after 6 hrs by luciferase reporter gene assay; conditions: NIH3T3, 6 h
Outline: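 NIH-3T3-KBF-Luc mouse fibroblasts given TNFα (20 ng/mL) with or without compounds for 6 h. Cells washed, lysed in Tris-phosphate pH 7.8 buffer, and luciferase read on the supernatant. Inhibition expressed as percent of TNFα-induced NF-κB activity (100%). Mean of at least five independent experiments.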

[2] = molecular target: T1, Nuclear factor erythroid 2-related factor 2 (Homo sapiens) (UniProt Q16236); experiment: Activation of Nrf2 (unknown origin) expressed in human HaCaT-ARE-luc cells after 6 hrs by luciferase reporter gene assay relative to control tertbutylhydroquinone
T1 sequence (whole entry): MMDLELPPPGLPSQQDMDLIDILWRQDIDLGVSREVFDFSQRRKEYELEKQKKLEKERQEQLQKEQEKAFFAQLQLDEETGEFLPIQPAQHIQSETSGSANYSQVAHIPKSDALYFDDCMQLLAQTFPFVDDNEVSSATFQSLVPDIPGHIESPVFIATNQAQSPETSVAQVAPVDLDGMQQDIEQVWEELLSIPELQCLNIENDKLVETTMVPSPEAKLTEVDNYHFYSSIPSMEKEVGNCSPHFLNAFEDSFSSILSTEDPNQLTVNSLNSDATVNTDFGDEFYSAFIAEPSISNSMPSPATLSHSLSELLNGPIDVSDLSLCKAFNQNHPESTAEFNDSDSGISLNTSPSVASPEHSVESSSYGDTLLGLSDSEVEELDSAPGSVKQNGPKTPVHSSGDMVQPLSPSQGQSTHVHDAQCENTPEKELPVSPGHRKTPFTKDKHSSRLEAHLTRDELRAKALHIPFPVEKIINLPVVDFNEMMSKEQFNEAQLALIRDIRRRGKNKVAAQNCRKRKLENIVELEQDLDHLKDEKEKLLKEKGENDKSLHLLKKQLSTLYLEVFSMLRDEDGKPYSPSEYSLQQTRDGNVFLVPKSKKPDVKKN

HaCaT = experiment: Cytotoxicity against human HaCaT cells harboring pARE-Luc assessed as reduction in cell viability at >5 to 10 uM
[3] = molecular target: T2, Nuclear factor erythroid 2-related factor 2 (Homo sapiens, UniProt Q16236); experiment: Activation of Nrf2 (unknown origin) expressed in human HaCaT-ARE-luc cells after 6 hrs by luciferase reporter gene assay
T2 sequence (Q16236 whole entry): T1 sequence (whole entry)
Outline: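 HaCaT-ARE-Luc keratinocytes in DMEM with 10% FBS, 37 °C, 5% CO2, exposed to compounds for 6 h. Cells then washed with PBS and lysed (Tris-phosphate pH 7.8, MgCl2, DTT, Triton X-100, glycerol, 15 min RT). Luciferase RLU read on the supernatant and EC50 derived. Mean of at least five independent experiments.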

[4] = molecular target: Signal transducer and activator of transcription 3 (Homo sapiens, UniProt P40763); experiment: Inhibition of IFN-gamma stimulated STAT3 (unknown origin) expressed in human HeLa cells after 6 hrs by luciferase reporter gene assay
Outline: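 HeLa-STAT3-Luc cells stimulated with γIFN (20 IU/mL) with or without compounds for 6 h. PBS-washed cells lysed 15 min at room temperature and luciferase RLU measured. Values expressed as percent inhibition of IFN-γ-induced activity (taken as 100%). Mean of at least five independent experiments.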

HeLa = experiment: Cytotoxicity against human HeLa cells harboring pSTAT3-Luc assessed as reduction in cell viability at >5 to 10 uM

Sequence of Signal transducer and activator of transcription 3 (P40763 whole entry): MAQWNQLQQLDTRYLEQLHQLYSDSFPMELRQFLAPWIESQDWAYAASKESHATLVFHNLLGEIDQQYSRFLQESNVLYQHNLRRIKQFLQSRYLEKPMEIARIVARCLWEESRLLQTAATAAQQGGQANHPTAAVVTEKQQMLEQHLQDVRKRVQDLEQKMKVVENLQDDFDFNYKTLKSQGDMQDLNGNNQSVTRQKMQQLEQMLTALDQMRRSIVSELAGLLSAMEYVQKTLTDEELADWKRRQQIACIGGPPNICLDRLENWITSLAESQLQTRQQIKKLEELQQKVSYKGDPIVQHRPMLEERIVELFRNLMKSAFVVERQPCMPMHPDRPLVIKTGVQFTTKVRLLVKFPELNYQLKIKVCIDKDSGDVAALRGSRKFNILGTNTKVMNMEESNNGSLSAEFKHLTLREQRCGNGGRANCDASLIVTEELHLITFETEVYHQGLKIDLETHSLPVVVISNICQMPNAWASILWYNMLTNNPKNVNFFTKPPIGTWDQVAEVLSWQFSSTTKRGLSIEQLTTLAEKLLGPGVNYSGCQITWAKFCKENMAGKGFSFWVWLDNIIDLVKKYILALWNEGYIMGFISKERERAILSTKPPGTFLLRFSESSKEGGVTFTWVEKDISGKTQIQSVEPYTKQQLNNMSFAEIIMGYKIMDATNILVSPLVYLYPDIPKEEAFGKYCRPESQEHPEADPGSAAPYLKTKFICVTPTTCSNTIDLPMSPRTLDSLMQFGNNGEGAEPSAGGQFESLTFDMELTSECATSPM

Row | IC50 [1] [µM] | Structure (SMILES) | also measured
1 | > 25 | COC(=O)[C@]12CCC(C)(C)C[C@H]1C1=CC[C@@H]3[C@@]4(C)C=C(OC(C)=O)C(=O)C(C)(C)[C@@H]4CC[C@@]3(C)[C@]1(C)CC2 | –
2 | > 25 | COC(=O)[C@]12CCC(C)(C)C[C@H]1C1=CC[C@@H]3[C@@]4(C)C=C(Br)C(=O)C(C)(C)[C@@H]4CC[C@@]3(C)[C@]1(C)CC2 | –
3 | > 25 | COC(=O)[C@]12CCC(C)(C)C[C@H]1C1=CC[C@@H]3[C@@]4(C)C=C(C(=O)O)C(=O)C(C)(C)[C@@H]4CC[C@@]3(C)[C@]1(C)CC2 | Ratio [2]: 0.41
4 | > 25 | COC(=O)[C@]12CCC(C)(C)C[C@H]1C1=CC[C@@H]3[C@@]4(C)C=CC(=O)C(C)(C)[C@@H]4CC[C@@]3(C)[C@]1(C)CC2 | –
5 | > 25 | COC(=O)[C@]12CCC(C)(C)C[C@H]1C1=CC[C@@H]3[C@@]4(C)C=C(I)C(=O)C(C)(C)[C@@H]4CC[C@@]3(C)[C@]1(C)CC2 | –
6 | > 25 | COC(=O)[C@]12CCC(C)(C)C[C@H]1C1=CC[C@@H]3[C@@]4(C)C=C(c5ccccc5)C(=O)C(C)(C)[C@@H]4CC[C@@]3(C)[C@]1(C)CC2 | –
7 | 15.3 | COC(=O)[C@]12CCC(C)(C)C[C@H]1C1=CC[C@@H]3[C@@]4(C)C=C(C#N)C(=O)C(C)(C)[C@@H]4CC[C@@]3(C)[C@]1(C)CC2 | Ratio [2]: 1.69
8 | 7.69 | COC(=O)[C@]12CCC(C)(C)C[C@H]1C1=CC[C@@H]3[C@@]4(C)C=C(C=O)C(=O)C(C)(C)[C@@H]4CC[C@@]3(C)[C@]1(C)CC2 | Activity (HaCaT): Toxic; EC50 [3]: Nd(Toxic); IC50 [4]: Nd(Toxic); Activity (HeLa): Toxic
9 | > 25 | COC(=O)C1=C[C@]2(C)[C@H]3CC=C4[C@@H]5CC(C)(C)CC[C@]5(C(=O)OC)CC[C@@]4(C)[C@]3(C)CC[C@H]2C(C)(C)C1=O | –
10 | > 25 | COC(=O)[C@]12CCC(C)(C)C[C@H]1C1=CC[C@@H]3[C@@]4(C)CCC(=O)C(C)(C)[C@@H]4CC[C@@]3(C)[C@]1(C)CC2 | –

More lines, now with the values behind:

Row | Structure (SMILES) | IC50 [1] [µM] | also measured
11 | COC(=O)[C@]12CCC(C)(C)C[C@H]1C1=CC[C@@H]3[C@@]4(C)C=C(C#Cc5ccccc5)C(=O)C(C)(C)[C@@H]4CC[C@@]3(C)[C@]1(C)CC2 | > 25 | –
12 | COC(=O)[C@]12CCC(C)(C)C[C@H]1C1=CC[C@@H]3[C@@]4(C)Cc5cnoc5C(C)(C)[C@@H]4CC[C@@]3(C)[C@]1(C)CC2 | > 25 | –
13 | CCOC(=O)/C=C/C1=C[C@]2(C)[C@H]3CC=C4[C@@H]5CC(C)(C)CC[C@]5(C(=O)OC)CC[C@@]4(C)[C@]3(C)CC[C@H]2C(C)(C)C1=O | > 25 | –
14 | CC1(C)CC[C@]2(C(=O)O)CC[C@]3(C)C(=CC[C@@H]4[C@@]5(C)CC[C@H](O)C(C)(C)[C@@H]5CC[C@]43C)[C@@H]2C1 [OLEANOLIC_ACID] | > 50 | –
15 | COC(=O)[C@]12CCC(C)(C)C[C@H]1C1=CC[C@@H]3[C@@]4(C)CC(C#N)=C(O)C(C)(C)[C@@H]4CC[C@@]3(C)[C@]1(C)CC2 | > 25 | –
16 | COC(=O)[C@]12CCC(C)(C)C[C@H]1C1=CC[C@@H]3[C@@]4(C)C=C(c5ccc(OC)cc5)C(=O)C(C)(C)[C@@H]4CC[C@@]3(C)[C@]1(C)CC2 | > 25 | –
17 | COC(=O)[C@]12CCC(C)(C)C[C@H]1C1=CC[C@@H]3[C@@]4(C)CC(C=O)=C(O)C(C)(C)[C@@H]4CC[C@@]3(C)[C@]1(C)CC2 | > 25 | –
18 | COC(=O)[C@]12CCC(C)(C)C[C@H]1[C@H]1C(=O)C=C3[C@@]4(C)C=C(C#N)C(=O)C(C)(C)[C@@H]4CC[C@@]3(C)[C@]1(C)CC2 [BARDOXOLONE METHYL] | 1.2 to 2.38 | Ratio [2]: 40.9
19 | COC(=O)[C@]12CCC(C)(C)C[C@H]1C1=CC[C@@H]3[C@@]4(C)C=C(c5ccc(C#N)cc5)C(=O)C(C)(C)[C@@H]4CC[C@@]3(C)[C@]1(C)CC2 | > 25 | –
